S1P4 ag: activates the human S1P4 receptor; S1P4-expressing cell line, agonist reporter assay; AID 1509; activation, % at 4.98 µM; O95977; hit rate 0.35% among 220,000; in the data active means activation above about 11%;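 further: 0% = DMSO vehicle and 100% = reference agonist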
S1P3 antag: blocks the human S1P3 receptor; Q99500; CHO S1P3 NFAT-BLA reporter, FRET fluorescence, antagonist mode; inhibition, % at 4.98 µM; hit rate 0.27% among 170,000; AID 485;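 active means inhibition above the plate cutoff, the mean inhibition of test wells on that plate plus 3 SD, cut at about 28% in these data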;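 further: cells challenged with S1P at its EC80 of 0.8 µM; blue over green emission ratio from cleaved BLA substrate after 4 h stimulation; 0% = S1P-stimulated wells and 100% = unstimulated DMSO-only wells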
Lmaj promast: inhibitors of Leishmania major promastigote growth; Leishmania major promastigotes, resazurin fluorescence viability; inhibition, % at 10 µM; hit rate 9% among 200,000; AID 1063; in the data active means inhibition above about 50%;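 further: promastigotes grown with compound for 44 hours at 28 °C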
MDM2 E3 inh: blocks human Mdm2 ubiquitin ligase activity. cell-based MDM2 ubiquitination luciferase reporter, 2 h; 0 = plate control, 100 = twice control, blank-subtracted. hit rate 0.11% among 210,000. signal enhancement, % at 5 µM. Q00987;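 active means signal enhancement of 30% or more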;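 further: luminescence tracks abundance of the self-degrading MDM2-luciferase fusion protein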
Target sequence (Q00987 whole entry, looked up, the tested form may be a part): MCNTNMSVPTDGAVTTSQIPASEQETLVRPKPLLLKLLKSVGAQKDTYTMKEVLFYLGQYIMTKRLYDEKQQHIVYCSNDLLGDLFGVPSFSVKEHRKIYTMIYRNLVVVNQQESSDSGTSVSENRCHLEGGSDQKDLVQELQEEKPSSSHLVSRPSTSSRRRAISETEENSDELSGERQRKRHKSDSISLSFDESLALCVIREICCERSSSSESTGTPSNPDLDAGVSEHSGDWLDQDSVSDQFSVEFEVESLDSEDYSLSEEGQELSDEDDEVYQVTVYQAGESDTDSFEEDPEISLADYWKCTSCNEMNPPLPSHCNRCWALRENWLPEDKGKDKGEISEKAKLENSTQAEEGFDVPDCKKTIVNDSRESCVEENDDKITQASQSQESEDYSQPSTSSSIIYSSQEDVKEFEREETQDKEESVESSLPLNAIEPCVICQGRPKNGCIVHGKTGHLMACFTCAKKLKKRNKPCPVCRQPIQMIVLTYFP
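Test system: mammalian cells stably expressing self-ubiquitinating, self-degrading MDM2 E3–luciferase fusion; Amount: 2000 cells in each well; Medium: DMEM; Schedule: 4 h settle plus 2 h compound, 37 °C; Technique: SteadyLite luciferase luminescence after 15 min room-temperature reagent incubation; Benchmarks: plate control and blank wells.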
S1P4 antagonist: antagonists of human S1P4 receptor | O95977 | S1P4-expressing cells, antagonist mode, reporter read-out | inhibition, % at 4.98 µM | hit rate 0.26% among 220,000 | AID 1510; in the data active means inhibition above about 29%;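 further: 0% = wells stimulated with agonist and 100% = vehicle wells without agonist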
* marks the source's active call; other numbers are inactive results; / = not tested or not shown. Only a selection was taken, and hits are over-represented in it overall.

SMILES	S1P4 ag	S1P3 antag	Lmaj promast	MDM2 E3 inh	S1P4 antagonist
COc1ccc(CC(=O)N/N=C(\C)CC(=O)NCc2ccco2)cc1OC	2	-4	/	-14	-11
CC1=C(C(=O)OCc2ccccc2)C(c2cccnc2)c2c(n(C)c(=O)n(C)c2=O)N1 (stereo unspecified)	1	/	75*	-5	-4
COC(=O)c1cn(NC(=O)c2ccccc2[N+](=O)[O-])c(=O)c2ccccc12	1	-13	-7	-11	-3
Clc1ncnc2scc(C3COc4ccccc4O3)c12 (stereo unspecified)	2	/	71*	0	8
CN(CCCNC(=O)c1cc2c(Cl)nc3ccccc3c2s1)Cc1ccccc1	-1	-1	93*	-11	1
CCOC(=O)c1cnc(Nc2nc3ccccc3o2)nc1CSC(=S)N(CC)CC	2	-5	100*	5	-5
C#CCOc1ccc(/C=N/O)cc1Cl	0	-14	55*	-14	-15
COc1cccc(CC2(CO)CCCN(Cc3ccc(C)s3)C2)c1 (stereo unspecified)	1	-7	67*	-21	-12
Cn1cc(C(=O)N/N=C/C(Br)=C/c2ccccc2)ccc1=O	-1	1	62*	-6	5
CC1CCN(c2cc(N3CCC(C)CC3)c([N+](=O)[O-])cc2/C=C(\C#N)c2nn(-c3ccccc3)c(N)c2C#N)CC1	1	/	-4	9	-13
Cn1cc(NC(=O)c2cc(NC(=O)c3cc(NC=O)cn3C)cn2C)cc1C(=O)NCCC(=N)N	/	/	/	9	/
Cc1cc(C)c(O)c(-c2n[nH]c3c2C(c2cccc(O)c2)N(Cc2ccco2)C3=O)c1 (stereo unspecified)	-1	22	/	-4	4
CCN(CC)c1ccc2cc(C(=O)NNC(=O)c3ccc(S(=O)(=O)N4CCCCC4)cc3)c(=O)oc2c1	0	-16	92*	1	-6
O=C(c1ccc(Cn2c(=O)[nH]c3ccccc3c2=O)cc1)N1CCN(c2ccc(Cl)cc2)CC1	1	7	96*	-11	-10
Cc1ccc(Cl)cc1NC(=O)N[C@@H](CC(C)C)C(=O)O	-1	-16	/	-7	-6
CNC(=S)N(Cc1cccs1)Cc1cc2ccc(OC)cc2[nH]c1=O	0	-5	70*	-6	-17
Cc1ccc(S(=O)(=O)N2CCOCC2)cc1NC(=O)CNC1CCCC1	2	-8	/	-4	-18
CC(O)C(NS(=O)(=O)c1ccc(Cl)cc1)C(=O)OCC(=O)N1CCN(c2ccccc2)CC1 (stereo unspecified)	1	5	1	-2	-2
COC(=O)Oc1ccc(/C=C/C(=O)OC(C)C)cc1OC(=O)OC	1	-17	80*	-8	0
O=C(Nc1nccs1)C1CCN(S(=O)(=O)c2cccs2)CC1	0	-9	15	11	-15
CCOc1ccc(Nc2cc(Nc3ccccc3OCC)nc(C=C(C#N)C#N)n2)cc1	0	-16	/	-5	5
Cc1nc2nc(-c3cccnc3)[nH]n2c(=O)c1Cc1ccccc1	-1	-5	5	-12	-19
Cc1cccc(Nc2ncccc2C(=O)NCc2cccs2)c1C	2	/	79*	-3	0
Cc1ccc(S(=O)(=O)N2Cc3ccccc3CC2C(=O)Nn2cnnc2)cc1 (stereo unspecified)	1	0	1	-21	-8
CNC(=O)CSc1nc2[nH]ncc2c(=O)[nH]1	2	-6	-8	-35	-13
SMILES	S1P4 ag	S1P3 antag	Lmaj promast	MDM2 E3 inh	S1P4 antagonist
O=[N+]([O-])c1ccc(Cl)c(CN2CCC(O)CC2)c1	0	-4	62*	-8	-28
CSc1ccccc1C(=O)C1CCCN(Cc2cnn(-c3ccccc3)c2)C1 (stereo unspecified)	-1	-11	73*	-2	-13
COc1ccc(N2CCN(C(=O)CCc3ccc(S(=O)(=O)NC(C)(C)C)cc3)CC2)cc1	1	9	/	3	-7
Cn1c(=O)c2c(nc(SCC(=O)N3CCc4ccccc43)n2Cc2ccccc2)n(C)c1=O	/	-29	/	/	/
O=c1c2c(n3cnnc3n1-c1ccccc1)-c1ccccc1CC21CCCC1	0	-14	66*	-4	-28
CCOc1ccc(C)cc1S(=O)(=O)n1ccnc1	4	-23	5	-14	-5
N#CC1=C(N)NC(SCC(=O)O)=C(C#N)C12CCCC2	1	5	-6	-5	-3
Nc1ncnc(Sc2ccc(Cl)cc2)c1[N+](=O)[O-]	0	3	67*	-4	-8
